Source: PMC3694426 (Clinical cancer research : an official journal of the …, 2013)
Marks after values point to notes of the source that are not given here.

Experiments:
[1] = target: Smo receptor; conditions: read-out: IC50, binding to the Smo receptor; stated in introduction; cited from earlier work
[2] = system: pancreatic tumor model with elevated Shh (sonic hedgehog) expression; conditions: stated in introduction; cited from earlier work
[3] = system: B837Tx medulloblastoma allograft; conditions: oral administration; cited from earlier work
[4] = system: Gli-1 mRNA; test: pharmacodynamics: Gli-1 expression in skin and tumor biopsies; format: in vivo, human
Summary of the method: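 Normal skin was biopsied before treatment and 3 weeks into cycle 1 of once-daily oral dosing. RNA was extracted and Gli-1 mRNA measured by RT-PCR. In the biopsy cohort, accessible tumours were sampled at the same time points (baseline cycle 1 day −7; cycle 1 day 22). Gli-1 IHC scored stromal versus epithelial nuclear staining.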

[5] = plasma pharmacokinetics in patients; format: in vivo, human; conditions: for CL/F: day 22 of cycle 1, plasma, arithmetic mean (CV%); for half-life: in vivo
[6] = phase I dose escalation: DLTs, MTD and treatment-emergent adverse events; format: in vivo, human

CC1=C2C[C@H]3[C@@H](CC[C@@H]4C[C@H](NS(C)(=O)=O)CC[C@@]43C)[C@@H]2CC[C@@]2(C1)O[C@@H]1C[C@H](C)CN[C@H]1[C@H]2C [IPI-926]
IC50 [1]: 1.4 nM
Shh signaling in surrounding stromal tissue (Gli1 mRNA) [2]: inhibited Shh signaling
tumor growth [2]: slows tumor growth
inhibition of HhP activity (downregulation of Gli1 mRNA) [3]: dose-dependent inhibition of HhP activity
survival of mice bearing orthotopically implanted tumors [3]: significant prolongation of survival
patients with a decrease in Gli-1 transcript level in normal skin biopsies ([4]; 48 of 65 patients, after 21 days of treatment): 74%
Gli-1 transcript reduction in stroma (LCM quantitative RT-PCR) ([4]; rectal adenocarcinoma patient biopsy, cycle 1, day 22 vs baseline): about 7 fold
Gli-1 stromal staining (IHC) ([4]; rectal adenocarcinoma posttreatment biopsy, cycle 1, day 22): reduced Gli-1 stromal staining
CL/F ([5]; 20 mg QD oral (n = 1)): 111 (NC) L/h
CL/F ([5]; 30 mg QD oral (n = 1)): 59.0 (NC) L/h
CL/F ([5]; 40 mg QD oral (n = 1)): 50.0 (NC) L/h
CL/F ([5]; 60 mg QD oral (n = 1)): 28.6 (NC) L/h
CL/F ([5]; 130 mg QD oral, n = 4): 23.0 (36.0) ^b L/h
CL/F ([5]; 160 mg QD oral (n = 4)): 21.2 (38.5) L/h
CL/F ([5]; 180 mg QD oral (n = 1)): 14.0 (NC) L/h
CL/F ([5]; 200 mg QD oral (n = 1)): 13.3 (NC) L/h
CL/F ([5]; 210 mg QD oral (n = 5)): 20.6 (35.5) L/h
mean oral clearance (CL/F) ([5]; 130-mg dose level, expanded phases): 27.4 L/h
mean oral clearance (CL/F) ([5]; 160-mg dose level, expanded phases): 20.1 L/h
half-life ([5]; human, po): 20 to 40 h
half-life ([5]; human, po, 130 mg): 19.3 h
half-life ([5]; human, po, 160 mg): 17.3 h
half-life ([5]; human, po, 180 mg): 16.1 h
half-life ([5]; human, po, 200 mg): 12.7 h
Tmax ([5]; human, plasma, po, Tmax (slow absorption), overall summary, patients): 2 to 8 h
dose dependence of mean AUC0–24 and Cmax ([5]; single and multiple doses of 130 to 160 mg, expanded phases): dose-proportional manner
DLTs per total patients treated ([6]; 20 mg QD): 0/1
DLTs per total patients treated ([6]; 30 mg QD): 0/1
DLTs per total patients treated ([6]; 40 mg QD): 0/1
DLTs per total patients treated ([6]; 60 mg QD): 0/1
DLTs per total patients treated ([6]; 90 mg QD): 0/1
ALT elevation (lab), treatment-emergent adverse event ([6]; 130 mg (n = 56), Grade 1–2): 40 (71) n (%)
AST elevation (lab), treatment-emergent adverse event ([6]; 130 mg (n = 56), Grade 1–2): 41 (73) n (%)
Alopecia, treatment-emergent adverse event ([6]; 130 mg (n = 56), Grade 1–2): 17 (30) n (%)
Decreased appetite, treatment-emergent adverse event ([6]; 130 mg (n = 56), Grade 1–2): 12 (21) n (%)
Diarrhea, treatment-emergent adverse event ([6]; 130 mg (n = 56), Grade 1–2): 15 (27) n (%)
Dysgeusia, treatment-emergent adverse event ([6]; 130 mg (n = 56), Grade 1–2): 6 (11) n (%)
Fatigue, treatment-emergent adverse event ([6]; 130 mg (n = 56), Grade 1–2): 29 (52) n (%)
Muscle spasms, treatment-emergent adverse event ([6]; 130 mg (n = 56), Grade 1–2): 11 (20) n (%)
Nausea, treatment-emergent adverse event ([6]; 130 mg (n = 56), Grade 1–2): 23 (41) n (%)
Thrombocytopenia (lab), treatment-emergent adverse event ([6]; 130 mg (n = 56), Grade 1–2): 12 (21) n (%)
Vomiting, treatment-emergent adverse event ([6]; 130 mg (n = 56), Grade 1–2): 11 (20) n (%)
ALT elevation (lab), treatment-emergent adverse event ([6]; 130 mg (n = 56), Grade ≥3): 4 (7) n (%)
AST elevation (lab), treatment-emergent adverse event ([6]; 130 mg (n = 56), Grade ≥3): 2 (4) n (%)
Alopecia, treatment-emergent adverse event ([6]; 130 mg (n = 56), Grade ≥3): 0 (0) n (%)
Decreased appetite, treatment-emergent adverse event ([6]; 130 mg (n = 56), Grade ≥3): 0 (0) n (%)
Diarrhea, treatment-emergent adverse event ([6]; 130 mg (n = 56), Grade ≥3): 0 (0) n (%)
Dysgeusia, treatment-emergent adverse event ([6]; 130 mg (n = 56), Grade ≥3): 1 (2) n (%)
Fatigue, treatment-emergent adverse event ([6]; 130 mg (n = 56), Grade ≥3): 3 (5) n (%)
Hemoglobin (lab), treatment-emergent adverse event ([6]; 130 mg (n = 56), Grade ≥3): 2 (4) n (%)
Muscle spasms, treatment-emergent adverse event ([6]; 130 mg (n = 56), Grade ≥3): 1 (2) n (%)
Nausea, treatment-emergent adverse event ([6]; 130 mg (n = 56), Grade ≥3): 0 (0) n (%)
Thrombocytopenia (lab), treatment-emergent adverse event ([6]; 130 mg (n = 56), Grade ≥3): 3 (5) n (%)
Vomiting, treatment-emergent adverse event ([6]; 130 mg (n = 56), Grade ≥3): 0 (0) n (%)
DLTs per total patients treated ([6]; 130 mg QD): 0/56
ALT elevation (lab), treatment-emergent adverse event ([6]; 160 mg (n = 18), Grade 1–2): 10 (55) n (%)
AST elevation (lab), treatment-emergent adverse event ([6]; 160 mg (n = 18), Grade 1–2): 14 (78) n (%)
Alopecia, treatment-emergent adverse event ([6]; 160 mg (n = 18), Grade 1–2): 4 (22) n (%)
Decreased appetite, treatment-emergent adverse event ([6]; 160 mg (n = 18), Grade 1–2): 5 (28) n (%)
Diarrhea, treatment-emergent adverse event ([6]; 160 mg (n = 18), Grade 1–2): 2 (11) n (%)
Dysgeusia, treatment-emergent adverse event ([6]; 160 mg (n = 18), Grade 1–2): 4 (22) n (%)
Fatigue, treatment-emergent adverse event ([6]; 160 mg (n = 18), Grade 1–2): 8 (44) n (%)
Hemoglobin (lab), treatment-emergent adverse event ([6]; 160 mg (n = 18), Grade 1–2): 12 (66) n (%)
Muscle spasms, treatment-emergent adverse event ([6]; 160 mg (n = 18), Grade 1–2): 6 (33) n (%)
Nausea, treatment-emergent adverse event ([6]; 160 mg (n = 18), Grade 1–2): 6 (33) n (%)
Thrombocytopenia (lab), treatment-emergent adverse event ([6]; 160 mg (n = 18), Grade 1–2): 4 (22) n (%)
Vomiting, treatment-emergent adverse event ([6]; 160 mg (n = 18), Grade 1–2): 6 (33) n (%)
ALT elevation (lab), treatment-emergent adverse event ([6]; 160 mg (n = 18), Grade ≥3): 5 (28) n (%)
AST elevation (lab), treatment-emergent adverse event ([6]; 160 mg (n = 18), Grade ≥3): 2 (11) n (%)
Alopecia, treatment-emergent adverse event ([6]; 160 mg (n = 18), Grade ≥3): 0 (0) n (%)
Decreased appetite, treatment-emergent adverse event ([6]; 160 mg (n = 18), Grade ≥3): 0 (0) n (%)
Diarrhea, treatment-emergent adverse event ([6]; 160 mg (n = 18), Grade ≥3): 1 (6) n (%)
Dysgeusia, treatment-emergent adverse event ([6]; 160 mg (n = 18), Grade ≥3): 1 (6) n (%)
Fatigue, treatment-emergent adverse event ([6]; 160 mg (n = 18), Grade ≥3): 3 (17) n (%)
